{"data": "Assay results of several laboratories"}
{"Compound": "C#CCOc1ccc(/C=C/c2cc(OC)cc(OC)c2-c2cnnn2C(=O)NCCc2ccccc2)cc1", "cell line": "RAW264.7", "test": "NO release, inhibitor, Griess", "conditions": "24 h, LPS-stimulated", "IC50": "11.7 µM"}
{"Compound": "COc1cc(NC(=O)c2ccccc2[N+](=O)[O-])ccc1S(N)(=O)=O", "cell line": "RAW264.7", "test": "cell growth or viability, MTT", "conditions": "48 h", "IC50": "> 100 µM"}
{"Compound": "COc1cc2c(NC3CCN(CCCC(=O)NCCCCCCCCCCCC(=O)N[C@H](C(=O)N4C[C@H](O)C[C@H]4C(=O)NCc4ccc(-c5scnc5C)cc4)C(C)(C)C)CC3)nc(N3CCC(F)(F)CC3)nc2cc1OCCCN1CCCC1", "cell line": "NCI-H1299", "test": "cell growth or viability, CCK-8", "conditions": "8 days", "IC50": "5 µM"}
{"Compound": "COc1cc(NC(=O)C2=C(C)NC(C)=C(C(=O)Nc3cc(OC)c(Cl)cc3OC)C2c2ccc(O)cc2)c(OC)cc1Cl", "cell line": "Vero", "test": "cell growth or viability, MTT", "IC50": "51.8 µM"}
{"Compound": "CC#CCOc1ccc(/C=C/c2cc(OC)cc(OC)c2-c2cnnn2C(=O)NC(C)C)cc1", "cell line": "RAW264.7", "test": "NO release, inhibitor, Griess", "conditions": "24 h, LPS-stimulated", "IC50": "5.5 µM"}
{"Compound": "COc1ccc(NC(=O)C2=C(C)NC(C)=C(C(=O)Nc3ccc(OC)cc3OC)C2c2cccc(Cl)c2)c(OC)c1", "cell line": "Vero", "test": "cell growth or viability, MTT", "IC50": "67.5 µM"}
{"Compound": "COc1cc2c3c(n(CCCn4ccnc4)c(=O)c2cc1OC)-c1nc2c(cc1C3=O)OCO2", "cell line": "HL-60", "test": "cell growth or viability, MTS", "conditions": "72 h", "IC50": "> 2 µM"}
{"Compound": "CC#CCOc1ccc(/C=C/c2cc(OC)cc(OC)c2-c2cnnn2C(=O)NCCc2ccccc2)cc1", "cell line": "RAW264.7", "test": "NO release, inhibitor, Griess", "conditions": "24 h, LPS-stimulated", "IC50": "6.1 µM"}
{"Compound": "CC(C)c1ccccc1[C@@H]1CCCN1C1CC2(CCN(c3ccc(C(=O)NS(=O)(=O)c4ccc(NC[C@H]5CC[C@](C)(O)CC5)c([N+](=O)[O-])c4)c(Oc4cnc5[nH]ccc5c4)c3)CC2)C1", "cell line": "HL-60", "test": "cell growth or viability, ATP luminescence", "conditions": "48 h", "IC50": "0.381 µM"}
{"Compound": "COc1cc(NC(=O)c2ccco2)ccc1S(N)(=O)=O", "cell line": "RAW264.7", "test": "cell growth or viability, MTT", "conditions": "48 h", "IC50": "> 100 µM"}
{"Compound": "C=C(F)C(=O)N1CCN(c2nc(OC[C@@H]3CCCN3C)nc3c2CCN(c2cccc4cccc(Cl)c24)C3)C[C@@H]1CC#N", "cell line": "OV56", "test": "cell growth or viability, ATP luminescence", "conditions": "3D culture", "IC50": "> 1 µM"}
{"Compound": "COc1cc2c3c(n(CCCNC(C)C)c(=O)c2cc1OC)-c1nc2c(cc1C3=O)OCO2", "cell line": "HL-60", "test": "cell growth or viability, MTS", "conditions": "72 h", "IC50": "0.328 µM"}
{"Compound": "CC1(C)CCC(CN2CCN(c3ccc(C(=O)NS(=O)(=O)c4ccc(NCC5CCOCC5)c([N+](=O)[O-])c4)c(Oc4cnc5[nH]ccc5c4)c3)CC2)=C(c2ccc(Cl)cc2)C1", "cell line": "Maver1", "test": "cell growth or viability, ATP luminescence", "conditions": "48 h", "IC50": "0.0065 µM"}
{"Compound": "CC(C)Oc1ccc(S(=O)(=O)c2ccc(Oc3cc(OCC(N)=O)c(C(=O)C(Cl)Cl)cc3[N+](=O)[O-])cc2)cc1", "cell line": "NCI-H1299", "test": "cell growth or viability, MTT", "conditions": "72 h", "IC50": "0.31 µM"}
{"Compound": "COc1cc2c3c(n(CCCN4CCOCC4)c(=O)c2cc1OC)-c1nc2c(cc1C3=O)OCO2", "cell line": "HL-60", "test": "cell growth or viability, MTS", "conditions": "72 h", "IC50": "> 2 µM"}
{"Compound": "C#CCOc1ccc(/C=C/c2cc(OC)cc(OC)c2-c2cnnn2C(=O)NCCC)cc1", "cell line": "RAW264.7", "test": "NO release, inhibitor, Griess", "conditions": "24 h, LPS-stimulated", "IC50": "0.7 µM"}
{"Compound": "CCOc1ccc(C(=O)Nc2ccc(S(N)(=O)=O)c(OC)c2)cc1", "cell line": "RAW264.7", "test": "cell growth or viability, MTT", "conditions": "48 h", "IC50": "> 100 µM"}
